From ChEMBL document CHEMBL6071188, “Synthesis and In Vivo Profiling of Desymmetrized Antimalarial Trioxolanes with Diverse Carbamate Side Chains” (ACS Med Chem Lett, 2024) come the findings set out here.

Converted amounts (≈) assume the structure as drawn. The source made the active and inactive calls. No cut-off for these calls is given here. A value given as a limit tells only on which side of the number the result lay.

Series [1] can be described thus: Oral bioavailability in male CD1 mouse at 10 mg/kg measured upto 24 hrs. The format is ADME, organism-based. As to conditions: in vivo. The method in brief: (§1)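 Male CD1 mice, n = 3 per group, dosed IV at 3 mg/kg or PO at 10 mg/kg in 10% DMSO/50% PEG400/40% of 20% HP-β-CD in water. Samples below the limit of quantitation excluded from parameters and mean concentrations.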

Series [2] concerns Plasmodium berghei. Nature of the series: Antiplasmodial activity against Plasmodium berghei infected in female Swiss Webster mouse model assessed as survival at 20 mg/kg, po administered once daily for 1 day.
Series [3] in a line: Metabolic stability in human liver microsomes assessed as intrinsic clearance. The format is ADME, Microsome. As to conditions: for microsomal CLint: liver microsomes, read-out: CLH; for microsomal intrinsic clearance: microsomes.
Series [4] in a line: Toxicity in female Swiss Webster mouse infected with Plasmodium berghei assessed as drug tolerance at 20 mg/kg, […]. The format is organism-based. Particulars: in vivo, po.
Series [5] can be described thus: Half life in male CD1 mouse at 10 mg/kg, po measured upto 24 hrs. Format: ADME, organism-based. Particulars: in vivo.
Series [6] is described as follows: Volume of distribution at steady state in male CD1 mouse at 3 mg/kg, iv measured upto 24 hrs. Format: ADME, organism-based. As to conditions: in vivo. The method, boiled down: as §1
Series [7] can be described thus: Clearance in male CD1 mouse at 3 mg/kg, iv measured upto 24 hrs. Format: ADME, organism-based. As to conditions: in vivo. The method, boiled down:
as §1

The nature of series [8]: AUClast in male CD1 mouse at 10 mg/kg, po measured upto 24 hrs. Format: ADME, organism-based. Particulars: in vivo. The method, boiled down:
as §1

A short description of series [9]: Solubility of the compound in PBS buffer at pH 7.4. The format is physicochemical.
Series [10] has as its system Plasmodium berghei. Nature of the series: Antiplasmodial activity against Plasmodium berghei infected in female Swiss Webster mouse model assessed as survival at 10 mg/kg, po administered once daily for 2 days and measured upto 30 days. Format: functional. Particulars: time 30 day. The method, boiled down:
(§2)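 Female Swiss Webster mice (~20 g) infected ip with 10^6 P. berghei-infected erythrocytes from a donor mouse. Dosing by oral gavage once daily for 1–2 days starting 1 h post-inoculation, in 10% DMSO/50% PEG400/40% of 20% HP-β-CD in water. Five mice per arm. Daily Giemsa smears from day 7, counting infected cells per 1000 erythrocytes. Body weight tracked. Euthanasia at >50% parasitemia or >15% weight loss. Followed to day 30; cure means no parasitemia at day 30. Survival reported as the day of the longest-surviving mouse.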

Series [11] deals with Plasmodium berghei. Nature of the series: Antiplasmodial activity against Plasmodium berghei infected in female Swiss Webster mouse model assessed as reduction in parasitemia at 20 mg/kg, po administered once daily for 2 days and measured upto 30 days by giemsa staining based microscopic analysis. Format: functional, organism-based. As to conditions: time 30.0 day. The method in brief:
as §2

Series [12] can be described thus: Toxicity in female Swiss Webster mouse infected with Plasmodium berghei assessed as drug tolerance at 10 mg/kg, po administered once daily for 2 days and measured upto 30 days. Format: organism-based. As to conditions: in vivo, 720 h, time 30 day. The method in brief:
as §2

For series [13], the system named is Plasmodium berghei. Nature of the series: Antiplasmodial activity against Plasmodium berghei infected in female Swiss Webster mouse model assessed as survival at 50 mg/kg, […]. Format: functional. Particulars: route po. The method, boiled down: as §2
Series [14] has as its system Plasmodium berghei. Nature of the series: Antiplasmodial activity against Plasmodium berghei infected in female Swiss Webster mouse model assessed as cure rate at 40 mg/kg, po measured upto 30 days relative to control. The format is functional. As to conditions: time <= 30 day.
A short description of series [15]: Toxicity in female Swiss Webster mouse infected with Plasmodium berghei assessed as drug tolerance at 4 mg/kg, po administered once daily for 2 days and measured upto 30 days. The format is organism-based. Particulars: in vivo, 720 h, time 30 day. The method in brief:
as §2

A short description of series [16]: Toxicity in female Swiss Webster mouse infected with Plasmodium berghei assessed as drug tolerance at 50 mg/kg, […]. Particulars: in vivo, po. The format is organism-based. The method, boiled down: as §2
The subject of series [17] is Plasmodium berghei. Nature of the series: Antiplasmodial activity against Plasmodium berghei infected in female Swiss Webster mouse model assessed as survival at 4 mg/kg, po administered once daily for 2 days and measured upto 30 days. Particulars: time 30 day. The format is functional. The method in brief: as §2
The test system of series [18] is Plasmodium berghei. Nature of the series: Antiplasmodial activity against Plasmodium berghei infected in female Swiss Webster mouse model assessed as survival at 20 mg/kg, po […]. Format: functional. The method, boiled down: as §2
Series [19] deals with Plasmodium berghei. Nature of the series: Antiplasmodial activity Plasmodium berghei ANKA infected in female NMRI mouse model assessed as cure rate at 10 mg/kg, po administered as three consecutive dose daily for 24 to 72 hrs post infection by giemsa staining based microscopy analysis relative to control. The format is functional. Particulars: time 24-72 hrs.
A short description of series [20]: Oral bioavailability in rat at 17.4 mg/kg by LC-MS analysis. Format: ADME, organism-based. As to conditions: in vivo.
Series [21] in a line: Solubility of the compound in PBS buffer at pH 7.4 at 2 mg/ml incubated for 5 to 6 hrs by LC-MS analysis. The format is physicochemical. Particulars: time 5-6 hrs.
For series [22], the system named is Plasmodium falciparum. Nature of the series: Antiplasmodial activity against Plasmodium falciparum W2 infected in human erythrocytes assessed as inhibition of parasitic growth incubated for 72 hrs by YOYO-1 staining based FACScalibur flow cytometry analysis. Format: functional, organism-based. As to conditions: W2, Erythrocyte. The method in brief:
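P. falciparum W2 grown at 2% hematocrit in RPMI 1640 with 0.5% AlbuMAX II, 0.1 mM hypoxanthine and 25 mM HEPES pH 7.4, at 37 °C under 5% O2/5% CO2/90% N2. Twelve concentrations (3-fold steps, 10 μM to 0.06 nM) or DMSO, 72 h. Cells fixed in 2% formaldehyde, permeabilized, stained with 25 nM YOYO-1 (≥24 h, 4 °C). Parasitemia by flow cytometry on 5 × 10^4 cells. IC50 from 3 replicates.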
Background: In flow cytometry, cells or beads pass a laser one at a time.

In series [23] the test system is Plasmodium berghei. Nature of the series: Antiplasmodial activity against Plasmodium berghei infected in female Swiss Webster mouse model assessed as reduction in parasitemia at 20 mg/kg, po administered as a single dose and monitored for 30 days by giemsa staining based microscopic analysis. As to conditions: time 30.0 day.

Take `CC(C)(N)CNC(=O)O[C@@H]1CCC[C@]2(C1)OOC1(O2)C2CC3CC(C2)CC1C3` (some centres undefined): in series [1], the F amounted to 39.3%. Also, the Survival in series [2] is 12 days. Moreover, the microsomal CLint in series [3] amounted to 12.8 µL/min/mg. Also, in series [4], the Activity entry is recorded as “Non-Toxic”. For the same molecule, the t1/2 in series [5] was 2.09 h. The Vdss (in general, a proportionality between amount in the body and measured concentration, not a real space) in series [6] worked out at 2.79 L/kg. In series [7], this molecule came in with a CL of 108 mL/min/kg. For the same molecule, the AUClast in series [8] was 555 ng·h/mL.
In series [1], `CC(C)(N)CNC(=O)O[C@H]1CCC[C@@]2(C1)OOC1(O2)C2CC3CC(C2)CC1C3` (some centres undefined) displayed an F of 38.9%. For the same molecule, the Survival in series [2] was determined as 20 days; in series [10] it was 30 days. The microsomal CLint in series [3] is less than 11.5 µL/min/mg. Besides, in series [9], the kinetic solubility (in general, solubility judged after dilution from a stock solution rather than from solid) is 174 µM (≈ 68.6 µg/mL). Also, the result in series [11] was Active. Further, the Activity result in series [4] and in [12] was “Non-Toxic” in each case. Further, the t1/2 in series [5] worked out at 1.44 h. In [6], this molecule had a Vdss of 2.5 L/kg. In [7], this molecule displayed a CL of 77 mL/min/kg. In series [8], this molecule returned an AUClast of 818 ng·h/mL.
As for `NC1CCN(C(=O)O[C@@H]2CCC[C@]3(C2)OOC2(O3)C3CC4CC(C3)CC2C4)CC1` (some centres undefined), the Survival worked out at 11 days in [2], 12 days in series [10], 12 days in series [13] and 11 days in [17]. In series [9], this molecule registered a kinetic solubility of 145 µM (≈ 58.9 µg/mL). Further, the Activity in series [14] is 20%; in series [15], “Non-Toxic”; in series [4], “Non-Toxic”; in series [16] it was “Non-Toxic”; in series [12], “Non-Toxic”.
As to `N[C@@H]1CCN(C(=O)O[C@@H]2CCC[C@]3(C2)OOC2(O3)C3CC4CC(C3)CC2C4)C1` (some centres undefined), the microsomal intrinsic clearance in series [3] came out at 45.8 µL/min/mg. Also, the kinetic solubility in series [9] was 167 µM (≈ 65.5 µg/mL). Moreover, the Activity in [14] is given as 20%.
For the molecule “(S,S)-dispiro[adamantane-2,3'-[1,2,4]trioxolane-5',1''-cyclohexan]-3''-yl-piperidine-1-carboxylate”, in series [18], the Survival was determined as 7 days.
With `NCC1CCN(C(=O)O[C@@H]2CCC[C@]3(C2)OOC2(O3)C3CC4CC(C3)CC2C4)CC1` (some centres undefined), the Activity in series [14] worked out at 20%.
With `NCCNC(=O)O[C@H]1CCC[C@@]2(C1)OOC1(O2)C2CC3CC(C2)CC1C3` (some centres undefined), in series [1], the F is on record as 43.1%. Also, the microsomal intrinsic clearance in series [3] stood at 23.1 µL/min/mg. In series [9], the kinetic solubility worked out at 144 µM (≈ 52.8 µg/mL). Further, in series [10], the Survival is 30 days. Also, the result in series [11] was Active. This molecule gave a t1/2 in series [5] of 1.66 h. Also, in series [12], the Activity entry was “Non-Toxic”. The Vdss in series [6] was 2.33 L/kg. In series [7], the CL was determined as 66 mL/min/kg. The molecule also had an AUClast in series [8] of 1038 ng·h/mL.
For `NCCC1CCN(C(=O)O[C@@H]2CCC[C@]3(C2)OOC2(O3)C3CC4CC(C3)CC2C4)CC1` (some centres undefined), in series [14], the Activity stood at 20%.
For the molecule `CC(C)(N)CNC(=O)C[C@H]1CC[C@]2(CC1)OO[C@]1(O2)C2CC3CC(C2)CC1C3`, the Activity in [19] is 67%; in series [14] it was 100%; in [12], “Non-Toxic”. Besides, in series [20], the bioavailability (as a rule, the share of a dose that reaches the circulation, judged against a reference dose that is usually intravenous) was 35%. Besides, the microsomal CLint in series [3] is less than 7 µL/min/mg. The Survival in series [10] is 14 days. Also, the solubility (as a rule, how much of the substance goes into solution per volume) in series [21] is 504 µM (≈ 198 µg/mL).
In the case of `NC1(CNC(=O)O[C@@H]2CCC[C@]3(C2)OOC2(O3)C3CC4CC(C3)CC2C4)CC1` (some centres undefined), in series [22], the EC50 (usually the midpoint of the concentration-response curve) stood at 1.5 nM. In addition, in series [3], the microsomal CLint was 41.7 µL/min/mg.
`c1cc([C@H]2CC[C@]3(CC2)OO[C@]2(O3)C3CC4CC(C3)CC2C4)ccc1OCCN1CCOCC1`: the Survival in [2] was found to be 30 days. This molecule also gave a solubility in series [21] of 0.181 µM (≈ 0.085 µg/mL). Besides, in [23], the result was Active.
Regarding `NC1(CNC(=O)O[C@@H]2CCC[C@]3(C2)OOC2(O3)C3CC4CC(C3)CC2C4)COC1` (some centres undefined), the Survival turned out to be 7 days in [2] and 8 days in series [10]. Also, the microsomal intrinsic clearance in series [3] stood at 23.4 µL/min/mg. Also, the solubility (kinetic) in [9] was determined as 122 µM (≈ 49.8 µg/mL). Also, the Activity result in series [4] and in series [12] was “Non-Toxic” throughout.
